Results of several laboratories.
Compare with care: the assays were run in different laboratories.
Target: Serine/threonine-protein kinase pim-1 (PIM1, Homo sapiens, UniProt P11309)

Compound	assay	setting	measurement	value
CC(C)(C)c1nc(-c2cccc(NS(=O)(=O)c3c(F)cccc3F)c2F)c(-c2ccnc(N)n2)s1	enzyme activity, inhibitor, radiometric	1 µM	remaining activity	109%
CCN(CC)CCNC(=O)c1c(C)[nH]c(/C=C2\C(=O)Nc3ccc(F)cc32)c1C	cell-free assay	0.5 µM	remaining signal	94.4%
COc1cc2ncnc(Nc3ccc(Oc4ccccc4)c(C)c3C)c2cc1OC	enzyme activity, inhibitor	1 µM	inhibition	5%
N#Cc1ccc(Nc2ccc3[nH]c(=O)[nH]c3c2)c(Cl)c1	cell-free assay, competition with immobilised ligand	1 µM	remaining binding	90%
O=C1NC(=O)c2cc(Nc3ccc(F)cc3)c(Nc3ccc(F)cc3)cc21	cell-free assay	0.5 µM	remaining signal	81.8%
Oc1cccc(-c2nc(N3CCOCC3)c3oc4ncccc4c3n2)c1	enzyme activity, inhibitor	10 µM	remaining activity	72%
CN(C)C1CCN(CC#Cc2nn(C3CCCC3)c3nc(NCc4ccccc4)ncc23)C1 (stereo not drawn)	enzyme activity, inhibitor, FRET	1 µM	inhibition	2%
CN1CC(Oc2cnc(C#N)cc2-c2ccn3nc(NC(=O)C4CC4)cc3c2)C1	enzyme activity, inhibitor	1 µM	inhibition	-7%
CNC(=O)c1cc(Oc2ccc(NC(=O)Nc3ccc(Cl)c(C(F)(F)F)c3)cc2)ccn1	enzyme activity, inhibitor	10 µM	inhibition	5%
COc1cc(Nc2c(C#N)cnc3cc(OCCCN4CCN(C)CC4)c(OC)cc23)c(Cl)cc1Cl	cell-free assay	0.5 µM	remaining signal	99.2%
Cc1ccc(C(=O)NCc2ccsc2)cc1C#Cc1cn(C(C)C)c2ncnc(N)c12	enzyme activity, inhibitor	1 µM	activity vs control	100%
O=C(Nc1cnn(-c2csc(C(=O)NC3COC3)c2)c1)Nc1ccccc1Cl	enzyme activity, inhibitor	5 µM	remaining activity	64.6%
CC/C(=N\NC(=O)NCc1cccc(O)c1)c1ccc(O)c(C)c1O	enzyme activity, inhibitor	0.1 µM	inhibition	2.4%
CC(=O)Nc1c(C(C)=O)c(=O)n(C)c2nc(-c3ccc(Cl)cc3Cl)c(-c3ccc(Cl)cc3)cc12	cell-free assay, competition with immobilised ligand	1 µM	remaining binding	100%
O=C(CSc1nc2nccnc2c(=O)n1CCc1ccccc1)Nc1nccs1	enzyme activity, inhibitor	10 µM	inhibition	5%
CCCOc1ccc(OC)c(F)c1C(=O)c1ccc(C(=O)N[C@@H]2CNC[C@H]2NC(=O)c2ccc3[nH]ncc3c2)cc1	enzyme activity, inhibitor	10 µM	remaining activity	40%
Cc1ccc(Nc2nccc(N(C)c3ccc4c(C)n(C)nc4c3)n2)cc1S(N)(=O)=O	enzyme activity, inhibitor	0.3 µM	inhibition	-1%

Compound	assay	setting	measurement	value
O=C1CCc2cc(Nc3cc(OC4CCOCC4)c([N+](=O)[O-])cc3Cl)ccc2N1	cell-free assay, competition with immobilised ligand	1 µM	remaining binding	96%
Cc1ncc([N+](=O)[O-])n1C(=NO)c1ccccc1C(F)(F)F	enzyme activity, inhibitor	10 µM	inhibition	8.92%
Nc1nc(NC2CCCCC2)sc1C(=O)c1ccccc1	enzyme activity, inhibitor	10 µM	remaining activity	94%
O=S(=O)(Nc1cc(Sc2ncn[nH]2)c(O)c2ccccc12)c1ccc(-c2ccccc2)cc1	enzyme activity, inhibitor	1 µM	remaining activity	≥ 75%
CS(=O)(=O)N1CCCC(NC(=O)[C@H](CCC2CCCCC2)NC(=O)c2ccc(CNc3ncnc4c3nnn4-c3ccccc3)cc2)C1 (stereo partly drawn)	cell-free assay, competition with immobilised ligand	0.1 µM	remaining binding	95%
Cc1ccc(NC(=O)c2ccc(C)c(C(F)(F)F)c2)cc1C#Cc1nn(C2CCC(O)CC2)c2ncnc(N)c12 (stereo not drawn)	cell-free assay	10 µM	remaining signal	99%
CC(C)(C)C(=O)c1sc(NC2CCCCC2)nc1N	enzyme activity, inhibitor	10 µM	remaining activity	90%
Cc1cc(NC(=O)c2cccc3cc(-c4cccc5[nH]nc(N)c45)ccc23)ccc1F	enzyme activity, inhibitor	0.1 µM	activity vs control	108%
O=C(N1CCS(=O)(=O)CC1)N1C[C@H](c2ccc(OC(F)(F)F)cc2)C[C@H](c2nc(C3CC3)no2)C1	cell-free assay, competition with immobilised ligand	1 µM	remaining binding	100%
COc1cc(Nc2cnc(C#N)c(O[C@H](C)CN(C)C)n2)ncc1-c1cnn(C)c1	enzyme activity, inhibitor, radiometric	1 µM	remaining activity	72%
O=C(Nc1cccnn1)N1CC(C/C=C/c2cncc(Oc3ccc(C(F)(F)F)cn3)n2)C1	cell-free assay, competition with immobilised ligand	1 µM	remaining binding	91%
CCN1/C(=C/C(C)=O)Sc2ccc(OC)cc21	cell-free assay	0.5 µM	remaining signal	17.9%
Nc1c(C(=O)NCc2ccc(C(=O)NCCCC3CCCCC3)cc2)cnn1-c1ccccc1	cell-free assay, competition with immobilised ligand	0.1 µM	remaining binding	93%
CNc1cccc2cc(C(=O)Nc3ccc(C(=O)O)cc3)c(=O)[nH]c12	enzyme activity, inhibitor	10 µM	inhibition	2.6%
O=C(Nc1ccc(Oc2ccc(F)cc2)cc1)N1CCc2ncccc2[C@H]1c1ccc(F)cc1	cell-free assay, competition with immobilised ligand	1 µM	remaining binding	99%
FC(F)(F)Oc1cccc(-c2cnc3ccc(-c4ccncc4)nn23)c1	enzyme activity, inhibitor, radiometric	5 µM	activity vs control	47%
